# KCNQ1 act = human KCNQ1 channel potentiation or activation | P51787 | CHO-K1 KCNQ1, thallium flux FluxOR fluorescence; active compounds read high | B-score at 10 µM | 310,000 tested, 0.35% active | AID 2648;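 active means fluorescence ratio B-score, a plate-corrected score, at least three library SD, with initial intensity B-score within 5 SD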
#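 assay system = KCNQ1-transfected CHO-K1 cells | medium = assay buffer with matched DMSO | probe or stimulus = depolarizing K+/Tl+ stimulus, K2SO4 and Tl2SO4 each 12.5 mM in 5x stock | dosing = single dose | incubation = dye 90 min, compound 20 min, room temperature | detection = kinetic FluxOR fluorescence, 10 s baseline plus 110 s post-stimulus | evaluation = ratio B score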
# KCNK9 block = blocks the human KCNK9 two-pore domain potassium channel. Q9NPC2. 310,000 tested, 1.2% active. HEK293 KCNK9, FluxOR thallium flux fluorescence; active compounds read low. B-score at 10 µM. AID 488922;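 active means ratio B-score over 3 SD below the library mean, with starting fluorescence within 5 SD of its mean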;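 further: negative B-score means less thallium flux so channel inhibition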
# hERG rescue = hERG (human) protection from proarrhythmic block | Q12809 | CHO-hERG, FluxOR thallium flux, dofetilide IC70 present | activation (rescue from dofetilide block), less the hit threshold, % at 10 µM | 310,000 tested, 0.51% active | AID 1511;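 active means activation above the mean of controls blocked by dofetilide plus 5 SD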;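 further: thallium influx through hERG after potassium depolarization seen as dye fluorescence rise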
# KCNK3 block = human KCNK3 channel inhibition, primary screen; O14649; 340,000 tested, 0.84% active; B-score at 10 µM; CHO-KCNK3 thallium flux, FluxOR fluorescence; active compounds read low; AID 602410;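 active means B-score under library mean minus 4 SD, starting fluorescence ratio at most library mean plus 5 SD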;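 further: more negative B-score means stronger inhibition of thallium flux through KCNK3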
# KCNQ1 block = blocks the human KCNQ1 potassium channel; CHO-K1 KCNQ1, FluxOR thallium flux fluorescence; active compounds read high; B-score at 10 µM; 310,000 tested, 1.3% active; AID 2642;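 active means compounds whose thallium flux B-score, printed positive for inhibition, exceeds three library SD while starting fluorescence stays within three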;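 further: channel opened by potassium depolarization with thallium stimulus after 20 min compound exposure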
# * marks the source's active call; other numbers are inactive results; i = inactive; x = no result shown. Hits are enriched below; roughly 3.1% of the tested compounds scored in any of these assays.
SMILES,KCNQ1 act,KCNK9 block,hERG rescue,KCNK3 block,KCNQ1 block
O=C(Nc1cccn(Cc2c(Cl)cccc2Cl)c1=O)c1ccccc1Cl,i,-6.8*,-4,i,i
Cc1ccccc1NC(=O)/C(=C/c1ccccc1)c1ccccc1,i,i,-7,i,i
O=c1cc(CNc2cc(C(F)(F)F)cc(C(F)(F)F)c2)nc2sccn12,i,-7.4*,-3,i,i
Cc1csc(SCC(=O)NCc2ccccc2)n1,i,i,-10,i,i
CCCCn1c(N)nc2ccccc21,i,i,7.5*,i,i
CCOc1cc(CNCc2ccccc2)ccc1OCc1ccc(Cl)cc1,i,i,-21,i,7*
COC(=O)c1ccccc1NC(=O)CSc1nc(NC(=O)c2ccccc2)c2c(C)c(C)oc2n1,i,i,-3,-10*,i
O=C(CC1C(=O)NCCN1Cc1ccccc1)NCCC1=CCCCC1 (stereo unspecified),i,i,-8,i,i
Cc1ccc(C2(c3ccc(C)cc3)CC2C(=O)Nc2ccc([N+](=O)[O-])cc2O)cc1 (stereo unspecified),i,i,-11,i,11*
S=C(NCCc1ccccn1)Nc1ccc(Cl)c(Cl)c1,i,i,-6,i,i
Cc1cccc(C)c1N=Nc1c(C)cc(O)cc1C,i,i,-10,i,i
CCCN(Cc1nc2cc(Cl)ccc2c(=O)[nH]1)C(=O)c1ccc(S(=O)(=O)N2CCCC2)cc1,x,x,x,i,x
Cc1nc2ccc(NC(=O)c3cccs3)cc2c(=O)n1Cc1ccc(Cl)cc1,i,-7.9*,-2,i,i
CC1CCN(C(=O)C2CCN(C(=O)c3cc4sccc4n3Cc3ccc(F)cc3)CC2)CC1,i,i,-2,i,i
COc1cc(CNCCc2c[nH]c3ccccc23)ccc1OCc1ccc(F)cc1,i,-7.6*,-27,i,i
N[C@@H](Cc1cc(I)c(Oc2ccc(O)c(I)c2)c(I)c1)C(=O)O,i,i,-5,i,i
Cc1ccc(S(=O)(=O)c2cn(C)c3cc(N4CCN(C)CC4)c(F)cc3c2=O)c(C)c1,i,i,-8,i,i
CCn1ncc(Br)c1C(=O)Nc1ccc(C(C)C)cc1,i,i,-4,i,i
O=C(CN1C(=O)CSCC1=O)Nc1ccc2c(c1)OCO2,i,i,4.7*,i,i
Cc1nnnn1/C(=C\c1ccccc1)C(=O)OCC(=O)Nc1ccc(Cl)cc1F,7*,i,-13,i,i
O=[N+]([O-])c1cc(Br)c(O)c(/C=N/Nc2nnnn2-c2cccc3ccccc23)c1,i,i,-36,i,7*
CCCCOC(=O)c1ccc(NC(=S)NC(=O)c2c(Cl)cnn2CC)cc1,75*,i,0,i,i
COC(=O)c1nc(Cl)c(Cl)c(N)c1Cl,i,i,-4,i,i
COc1cccc(C(=O)Nc2ccccc2)c1,i,i,5.4*,i,i
Cc1ccc(S(=O)(=O)N2CCN(S(=O)(=O)c3ccccc3Br)CC2)cc1,x,x,x,i,x
SMILES,KCNQ1 act,KCNK9 block,hERG rescue,KCNK3 block,KCNQ1 block
COc1ccc(/C=C/c2cc(-c3ccc(C)cc3)o[n+]2C)cc1,i,i,-28,i,9*
CCOC(=O)/C(=C/C=C/c1ccccc1)NC(=O)c1ccccc1,i,-7.4*,-13,i,i
COc1ccc(NC(=O)c2sccc2OS(=O)(=O)N(C)C)cc1,i,i,-2,i,i
CC(=O)c1ccc(N=Nc2c(C)[nH]n(-c3ccccc3)c2=O)cc1,i,i,-8,i,6*
S=c1[nH]nc(-c2ccco2)n1/N=C/c1cccc(Cl)c1Cl,15*,i,0,i,i
CCC(=O)Nc1c2c(nn1-c1ccc(OC)cc1)CSC2,i,i,-7,i,i
